Each structure is given as a SMILES string.

System in one series: not listed separately
Nature of the series: in vivo. The settings on record: rat, brain/plasma, po, 16 mg/kg.
As to `Cl.Nc1c2c(nc3ccccc13)CCCC2.O`, the Kp was 5.

System in the next series: not listed separately
As to the kind of experiment: Ratio of drug level from brain to plasma in rat administered via intranasal route. It counts as ADME. The settings on record: inhaled or intranasal, read-out: BPR.
As for `CCN(C)C(=O)Oc1cccc([C@H](C)N(C)C)c1` [RIVASTIGMINE], the Kp was 3.

System in a further series: not listed separately
Nature of the series: Ratio of drug level from brain to plasma in mouse at 25 mg/kg, sc. It counts as ADME, organism-based. More on the design: dose 25 mg/kg, route subcutaneous. The settings on record: read-out: BPR. An outline of the steps: (§1)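 Mice received 25 mg/kg sc in ethanol/PEG-400/saline (10:40:50). Trunk blood and brain were collected at 0–240 min. Plasma and brain homogenate were solid-phase extracted and quantified by RP-HPLC (UV 224 nm, internal standard), n = 3. Cmax and tmax were read directly from the data; brain and plasma AUCt were calculated by the linear trapezoidal rule to give the brain/plasma ratio.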
On to `COc1ccc(Nc2ccc(OC)c3ccccc23)cc1`, for which the Kp was determined as 2.

System in a further series: not listed separately
As to the kind of experiment: Cmax in mouse brain at 25 mg/kg, sc. The format is ADME, organism-based. Further details: dose 25 mg/kg, route subcutaneous.
Settings: not given
An outline of the steps:
as §1
As to `COc1ccc(Nc2ccc(OC)c3ccccc23)cc1`, the Cmax was 410 ng/mL.

System in the next series: not listed separately
Nature of the series: Tmax in mouse brain at 25 mg/kg, sc. It counts as ADME, organism-based. More on the design: dose 25 mg/kg, route subcutaneous.
Settings: not given
Put shortly: as §1
With `COc1ccc(Nc2ccc(OC)c3ccccc23)cc1`, the Tmax was 1 h.

Another series concerns Mus musculus. As to the kind of experiment: Toxicity in mouse assessed as incidence of discomfort at 25 mg/kg, sc. The format is organism-based. The settings on record: in vivo. Further details: dose 25 mg/kg, route subcutaneous.
With `COc1ccc(Nc2ccc(OC)c3ccccc23)cc1`, the Activity result is reported as “Non-toxic”.

For the next series, the system named is Mus musculus. As to the kind of experiment: Toxicity in mouse assessed as incidence of side effect at 25 mg/kg, sc. It counts as organism-based. More on the design: dose 25 mg/kg, route subcutaneous. The settings on record: in vivo.
Regarding `COc1ccc(Nc2ccc(OC)c3ccccc23)cc1`, the Activity entry was “Non-toxic”.

System in another series: not listed separately
Nature of the series: Inhibition of amyloid beta (1 to 42) aggregation after 24 hrs by Thioflavin-T fluorescence assay.
Settings: not given
An outline of the steps:
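Nonaggregate Aβ1-42 (44 μM working solution) was then added, and plates were agitated at 37 °C for 24 h. Read-out used 10 μM ThT in Na2HPO4 pH 6.5 (ex 450/em 486 nm), in triplicate; IC50 came from % residual aggregate dose-response.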
On to `COC(=O)c1ccc(Nc2ccc(OC)c3ccccc23)cc1`, for which the IC50 entry is listed as “ND(Insoluble)”.
On to `COc1ccc(S(=O)(=O)c2ccc(OC)c3ccccc23)cc1`, for which the 50% inhibitory concentration (IC50) result was “ND(Insoluble)”.
Regarding `Oc1ccc2ccccc2c1Nc1c(O)ccc2ccccc12`, the IC50 entry was “ND(Unstable)”.
Same read-out and setting: then `COC(=O)c1ccc(Nc2ccc3ccccc3c2O)cc1`, with “ND(Insoluble)”.
As to `COc1ccc(Nc2ccccc2)c2ccccc12`, the IC50 result is “ND(Insoluble)”.
Consider `COc1ccc(Sc2ccc(OC)c3ccccc23)cc1`, for which the IC50 result is “ND(Insoluble)”.
In the case of `OCc1ccc(Nc2ccc(O)c3ccccc23)cc1`, the IC50 entry is on record as “ND(Unstable)”.

The series is the same for the next values; noted with them: read-out: IC50.
Turning to `COc1ccc(Nc2ccc(OC)c3ccccc23)cc1C(=O)O`, the IC50 is > 80 µM.
Take `COC(=O)c1ccccc1Nc1c(O)ccc2ccccc12`: the IC50 was > 20 µM.
Same read-out and setting: then `COC(=O)c1ccc(Nc2ccc3ccccc3c2OC)cc1`, with > 20 µM; and `COc1ccccc1Nc1ccc(OC)c2ccccc12`, with > 5 µM.
For the compound `COc1ccc(Nc2ccc(OC)c3ccccc23)cc1`, the IC50 turned out to be 5.6 µM.
Still for that read-out and setting: then `COc1c(Nc2ccc(I)cc2)ccc2ccccc12`, with > 5 µM; and `Fc1ccc(Nc2ccc(F)c3ccccc23)cc1`, with > 30 µM; and `COC(=O)c1ccccc1Nc1c(OC)ccc2ccccc12`, with > 5 µM.
As for `COc1c(Nc2ccccc2)ccc2ccccc12`, the concentration for half-maximal inhibition (IC50) worked out at 33.6 µM.
The same measure, in the same setting: then `O=C(O)c1cc2ccccc2c(Cc2c(O)c(C(=O)O)cc3ccccc23)c1O` [PAMOIC ACID], with 38.2 µM; and `CSc1ccc(Nc2ccc(N(C)C)c3ccccc23)cc1`, with 2.2 µM.
In the case of `O=C(O)c1ccc(Nc2cccc3ccccc23)cc1`, the IC50 is > 100 µM.
As to `COC(=O)c1ccc(Nc2ccc(O)c3ccccc23)cc1`, the IC50 was 5.1 µM.
As to `Oc1ccc(Sc2ccc(O)c3ccccc23)cc1`, the concentration for half-maximal inhibition (IC50) came to 10.9 µM.
The same measure, in the same setting: the result for `O=S(=O)(c1ccc(O)cc1)c1ccc(O)c2ccccc12` reads > 100 µM; that for `COc1ccc(I)cc1Nc1ccc(OC)c2ccccc12`, > 5 µM.
For the compound `Oc1c(Nc2ccccc2)ccc2ccccc12`, the IC50 was found to be 2.4 µM.
Regarding `Oc1ccc(Nc2ccccc2)c2ccccc12`, the IC50 worked out at 5.4 µM.
For the compound `COC(=O)c1ccc(Nc2cccc3ccccc23)cc1`, the half-inhibitory concentration (IC50) was > 20 µM.
As for `COc1ccc(Nc2ccc(C(=O)O)cc2)c2ccccc12`, the IC50 was > 60 µM.
With `CSc1ccc(Nc2ccc(F)c3ccccc23)cc1`, the IC50 was > 5 µM.
On the same count and under the same terms, the result for `O=C(O)c1cc(Nc2ccc(O)c3ccccc23)ccc1O` reads 46.1 µM; that for `COc1c(Nc2ccc(C(=O)O)cc2)ccc2ccccc12`, > 20 µM; that for `COc1ccc(Nc2ccc([N+](=O)[O-])c3ccccc23)cc1`, 2.7 µM.
For the compound `O=C(O)c1ccccc1Nc1ccc(CCCc2ccc(Cl)c(Cl)c2)cc1`, the IC50 amounted to 1 µM.
The same measure, in the same setting: then `O=C(O)c1ccc(Nc2ccc3ccccc3c2O)cc1`, with 2.6 µM; and `O=C1c2ccccc2C(=O)c2c(O)c(O)cc(Nc3ccc(S(=O)(=O)O)cc3)c21`, with 1.1 µM; and `COc1ccc2ccccc2c1Nc1c(OC)ccc2ccccc12`, with 5.7 µM.
On to `Oc1ccc(Nc2ccc(O)c3ccccc23)cc1`, for which the IC50 turned out to be 1 µM.
As to `O=C(O)c1c(Nc2ccc(CCc3ccc(Cl)c(Cl)c3)cc2)cccc1C(F)(F)F`, the IC50 was found to be 0.1 µM.
Still for that read-out and setting: then `O=C(O)c1ccccc1Nc1c(O)ccc2ccccc12`, with 14.1 µM.
The same measure, in the same setting: the result for `O=C(O)c1ccc(Nc2ccc(O)c3ccccc23)cc1` reads 57.4 µM.
As to `O=C(O)c1ccccc1Nc1ccc(CCc2ccc(Cl)c(Cl)c2)cc1`, the IC50 was 2 µM.
